Laboratory results as given in ChEMBL document CHEMBL1157834, “Structure-activity relationships of carbocyclic 6-benzylthioinosine analogues as subversive substrates of Toxoplasma gondii adenosine kinase” (Bioorg Med Chem, 2010).
pIC50, pKi: −log10 of the molar value.

Experiments:
Adenosine kinase = biological target: T1, Adenosine kinase (Toxoplasma gondii, UniProt Q9TVW2); assay: Binding affinity to Toxoplasma gondii adenosine kinase after 20 mins by radioactivity method
T1 sequence (Q9TVW2 whole entry): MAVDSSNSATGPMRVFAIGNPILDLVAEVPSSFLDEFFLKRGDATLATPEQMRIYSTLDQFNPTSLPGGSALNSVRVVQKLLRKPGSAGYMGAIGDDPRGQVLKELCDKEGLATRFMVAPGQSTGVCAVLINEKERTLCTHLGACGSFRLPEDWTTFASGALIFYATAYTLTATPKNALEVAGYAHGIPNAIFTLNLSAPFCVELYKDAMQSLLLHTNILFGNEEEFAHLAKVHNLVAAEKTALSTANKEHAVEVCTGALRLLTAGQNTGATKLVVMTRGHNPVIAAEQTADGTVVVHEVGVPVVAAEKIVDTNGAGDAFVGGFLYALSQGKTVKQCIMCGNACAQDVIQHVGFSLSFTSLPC
Outline: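 Purified cloned T. gondii adenosine kinase in 50 mM Tris–Cl pH 7.4 with 2.5 mM ATP, 5 mM MgCl₂, 5 mM creatine phosphate, creatine kinase and [8-¹⁴C]adenosine (55 Ci/mol), with or without varied compound, at 37 °C under linear conditions. Stopped by boiling; adenosine and AMP separated by TLC (CHCl₃/MeOH/AcOH 102:12:6) and radioactivity quantified. Apparent Ki taken as apparent Km. ≥2 experiments in triplicate.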

Toxoplasma gondii [1] = assay: Antimicrobial activity against wild-type Toxoplasma gondii RH infected in human CRL1634 cells assessed as intracellular parasite survival at 50 uM after 18 hrs by [5,6-[…]]uracil-based scintillation counting; assay type: functional
Outline: (§1)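 Confluent human foreskin fibroblasts (≤20 passages, RPMI-1640) plated ~5×10⁵/well for 24 h at 37 °C, 5% CO₂. Infected with isolated tachyzoites in 3% FBS medium, 1 parasite/cell, for 1 h, then washed with 10% FBS medium. Compounds in 50% ethanol added to 0–50 µM (final ethanol 2.5%). After 18 h, drug-free medium with [5,6-³H]uracil (5 µCi/mL) for 6 h. TCA precipitates collected on glass-fiber filters and counted by scintillation. Growth taken as % uptake of treated vs untreated; ≥2 experiments in triplicate.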

Homo sapiens [2] = organism: Homo sapiens; assay: Cytotoxicity against uninfected human CRL1634 cells assessed as cell viability at 10 uM after 48 hrs by MTT assay
Toxoplasma gondii [3] = assay: Antimicrobial activity against adenosine kinase deficient Toxoplasma gondii TgAK-3 infected in human CRL1634 cells assessed as intracellular parasite survival at 10 uM after 18 hrs by [5,6-[…]]uracil-based scintillation counting; assay type: functional; outline: as §1
Toxoplasma gondii [4] = assay: Antimicrobial activity against adenosine kinase deficient Toxoplasma gondii TgAK-3 infected in human CRL1634 cells assessed as intracellular parasite survival at 5 uM after 18 hrs by [5,6-[…]]uracil-based scintillation counting; assay type: functional; outline: as §1
Toxoplasma gondii [5] = assay: Antimicrobial activity against wild-type Toxoplasma gondii RH infected in human CRL1634 cells assessed as intracellular parasite survival at 5 uM after 18 hrs by [5,6-[…]]uracil-based scintillation counting; assay type: functional; outline: as §1
Homo sapiens [6] = organism: Homo sapiens; assay: Cytotoxicity against uninfected human CRL1634 cells assessed as cell viability at 5 uM after 48 hrs by MTT assay
[7] = biological target: T2, Adenosine kinase (Toxoplasma gondii) (UniProt Q9TVW2); assay: Ratio of Km for carbocyclic 6-benzylthioinosine to Km for drug for binding affinity to Toxoplasma gondii adenosine kinase after 20 mins by radioactivity method
T2 sequence (whole entry): T1 sequence (Q9TVW2 whole entry)

Toxoplasma gondii [8] = assay: Antimicrobial activity against adenosine kinase deficient Toxoplasma gondii TgAK-3 infected in human CRL1634 cells assessed as intracellular parasite survival at 50 uM after 18 hrs by [5,6-[…]]uracil-based scintillation counting; assay type: functional; outline: as §1
Toxoplasma gondii [9] = assay: Antimicrobial activity against wild-type Toxoplasma gondii RH infected in human CRL1634 cells assessed as intracellular parasite survival at 10 uM after 18 hrs by [5,6-[…]]uracil-based scintillation counting; assay type: functional; outline: as §1
Toxoplasma gondii [10] = assay: Antimicrobial activity against Toxoplasma gondii infected in human CRL1634 cells assessed as intracellular parasite survival at 25 uM after 18 hrs by [5,6-[…]]uracil-based scintillation counting; assay type: functional; outline: as §1
[11] = test system: Toxoplasma gondii (RH strain); assay: Activity against Toxoplasma gondii RH in human CRL1634 cells after 18 hrs by [5,6-3H]uracil incorporation assay
Toxoplasma gondii [12] = assay: Antimicrobial activity against adenosine kinase deficient Toxoplasma gondii TgAK-3 infected in human CRL1634 cells assessed as intracellular parasite survival at 25 uM after 18 hrs by [5,6-[…]]uracil-based scintillation counting; assay type: functional; outline: as §1
Toxoplasma gondii [13] = assay: Antimicrobial activity against wild-type Toxoplasma gondii RH infected in human CRL1634 cells assessed as intracellular parasite survival at 25 uM after 18 hrs by [5,6-[…]]uracil-based scintillation counting; assay type: functional; outline: as §1

In the case of `CS(=O)(=O)c1ccc(CSc2ncnc3c2ncn3[C@@H]2C[C@H](CO)[C@@H](O)[C@H]2O)cc1`, the pKi (Adenosine kinase) was 4.13.
In the case of `Cc1ccccc1CSc1ncnc2c1ncn2[C@@H]1C[C@H](CO)[C@@H](O)[C@H]1O`, the pKi (Adenosine kinase) was 4.60.
Work on `OC[C@H]1C[C@@H](n2cnc3c(SCc4ccc(OC(F)(F)F)cc4)ncnc32)[C@H](O)[C@@H]1O` yielded a pKi (Adenosine kinase) of 4.18.
`OC[C@H]1C[C@@H](n2cnc3c(SCc4ccc(Br)cc4)ncnc32)[C@H](O)[C@@H]1O` showed a pKi (Adenosine kinase) of 4.68.
Molecule `Cc1ccc(CSc2ncnc3c2ncn3[C@@H]2C[C@H](CO)[C@@H](O)[C@H]2O)cc1` has a pKi (Adenosine kinase) of 5.12, an Activity (Toxoplasma gondii [1]) of 0% and an Activity (Homo sapiens [2]) of 100%. It also gave an Activity (Toxoplasma gondii [3]) of 100%, an Activity (Toxoplasma gondii [4]) of 99% and an Activity (Toxoplasma gondii [5]) of 43%. It also gave an Activity (Homo sapiens [6]) of 100%, a Ratio [7] of 14 and an Activity (Toxoplasma gondii [8]) of 100%. It also gave an Activity (Toxoplasma gondii [9]) of 2.5%, an Activity (Toxoplasma gondii [10]) of 100% and a pIC50 [11] of 4.92. For the same molecule, the Activity (Toxoplasma gondii [12]) was 100% and the Activity (Toxoplasma gondii [13]) was 0%.
`Nc1ccc(S(=O)(=O)Nc2ncccn2)cc1` [SULFADIAZINE] showed an Activity (Toxoplasma gondii [1]) of 46%, an Activity (Homo sapiens [2]) of 100% and an Activity (Toxoplasma gondii [5]) of 93%. For the same molecule, the Activity (Homo sapiens [6]) was 98%, the Activity (Toxoplasma gondii [9]) was 58% and the Activity (Toxoplasma gondii [10]) was 100%. For the same molecule, the pIC50 [11] was 4.56 and the Activity (Toxoplasma gondii [13]) was 53%.
For `OC[C@H]1C[C@@H](n2cnc3c(SCc4ccccc4)ncnc32)[C@H](O)[C@@H]1O`, the pKi (Adenosine kinase) was 3.98.
Molecule `O=[N+]([O-])c1cccc(CSc2ncnc3c2ncn3[C@@H]2C[C@H](CO)[C@@H](O)[C@H]2O)c1` has a pKi (Adenosine kinase) of 4.58.
`CCc1nc(N)nc(N)c1-c1ccc(Cl)cc1` [PYRIMETHAMINE] showed an Activity (Toxoplasma gondii [1]) of 23%, an Activity (Homo sapiens [2]) of 100% and an Activity (Toxoplasma gondii [5]) of 99%. For the same molecule, the Activity (Homo sapiens [6]) was 101%, the Activity (Toxoplasma gondii [9]) was 55% and the Activity (Toxoplasma gondii [10]) was 108%. It also gave a pIC50 [11] of 4.79 and an Activity (Toxoplasma gondii [13]) of 25%.
With `OC[C@H]1C[C@@H](n2cnc3c(SCc4cccc(C(F)(F)F)c4)ncnc32)[C@H](O)[C@@H]1O` the pKi (Adenosine kinase) was 4.65.
Work on `Cc1cc(C)c(CSc2ncnc3c2ncn3[C@@H]2C[C@H](CO)[C@@H](O)[C@H]2O)c(C)c1` yielded a pKi (Adenosine kinase) of 4.20.
For `OC[C@H]1C[C@@H](n2cnc3c(SCc4c(F)cccc4Cl)ncnc32)[C@H](O)[C@@H]1O`, the pKi (Adenosine kinase) was 4.50.
In the case of `Cc1cccc(CSc2ncnc3c2ncn3[C@@H]2C[C@H](CO)[C@@H](O)[C@H]2O)c1`, the pKi (Adenosine kinase) was 4.57.
In the case of `OC[C@H]1C[C@@H](n2cnc3c(SCc4ccccc4F)ncnc32)[C@H](O)[C@@H]1O`, the pKi (Adenosine kinase) was 4.26.
Molecule `COc1ccc(CSc2ncnc3c2ncn3[C@@H]2C[C@H](CO)[C@@H](O)[C@H]2O)cc1` has a pKi (Adenosine kinase) of 4.21.
`OC[C@H]1C[C@@H](n2cnc3c(SCc4ccc(F)cc4)ncnc32)[C@H](O)[C@@H]1O` gave a pKi (Adenosine kinase) of 4.50.
`COC(=O)c1ccc(CSc2ncnc3c2ncn3[C@@H]2C[C@H](CO)[C@@H](O)[C@H]2O)cc1` gave a pKi (Adenosine kinase) of 4.39.
`OC[C@H]1C[C@@H](n2cnc3c(SCc4ccc(Cl)cc4Cl)ncnc32)[C@H](O)[C@@H]1O` showed a pKi (Adenosine kinase) of 4.22.
In the case of `O=[N+]([O-])c1ccc(CSc2ncnc3c2ncn3[C@@H]2C[C@H](CO)[C@@H](O)[C@H]2O)cc1`, the pKi (Adenosine kinase) was 4.03.
`OC[C@H]1C[C@@H](n2cnc3c(SCc4ccc(Cl)cc4)ncnc32)[C@H](O)[C@@H]1O` was tested, and the pKi (Adenosine kinase) was 4.81, the Activity (Toxoplasma gondii [1]) was 0% and the Activity (Homo sapiens [2]) was 100%. It also gave an Activity (Toxoplasma gondii [3]) of 100%, an Activity (Toxoplasma gondii [4]) of 100% and an Activity (Toxoplasma gondii [5]) of 73%. For the same molecule, the Activity (Homo sapiens [6]) was 100%, the Activity (Toxoplasma gondii [8]) was 100% and the Activity (Toxoplasma gondii [9]) was 12%. The Activity (Toxoplasma gondii [10]) was 100%, the pIC50 [11] was 4.84 and the Activity (Toxoplasma gondii [12]) was 100%. The Activity (Toxoplasma gondii [13]) was 0%.
In the case of `N#Cc1ccc(CSc2ncnc3c2ncn3[C@@H]2C[C@H](CO)[C@@H](O)[C@H]2O)cc1`, the pKi (Adenosine kinase) was 3.89.
With `OC[C@H]1C[C@@H](n2cnc3c(SCc4ccccc4Cl)ncnc32)[C@H](O)[C@@H]1O` the pKi (Adenosine kinase) was 4.62.
`OC[C@H]1C[C@@H](n2cnc3c(SCc4ccc(Cl)c(Cl)c4)ncnc32)[C@H](O)[C@@H]1O` was tested, and the pKi (Adenosine kinase) was 4.77.
In the case of `OC[C@H]1O[C@@H](n2cnc3c(SCc4ccccc4)ncnc32)[C@H](O)[C@@H]1O` [6-BENZYLTHIOINOSINE], the pKi (Adenosine kinase) was 4.84.
